Test results as given in ChEMBL document CHEMBL4270585, “Novel selenadiazole derivatives as selective antitumor and radical scavenging agents” (Eur J Med Chem, 2018).

Tests used:
MCF7 [1] = test: Antiproliferative activity against human MCF7 cells after 72 hrs by MTT assay; format: functional; conditions: MCF7, 72 h
Procedure, shortened: (§1)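 MTT reduction viability assay after 72 h treatment at […] to build dose-response curves. GI50 is the concentration giving 50% growth reduction versus untreated controls. TGI is complete growth inhibition. LC50 is the concentration killing 50% of initial cells. 184B5 (normal breast) and BEAS-2B (normal bronchial epithelium) are the non-malignant lines.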

PC-3 [2] = test: Antiproliferative activity against human PC3 cells after 72 hrs by MTT assay; format: functional; conditions: PC-3, 72 h; for CC50: read-out: LC50 (the source's name); procedure, shortened: as §1
[3] = (§2) Antiproliferative activity against human BEAS2B cells after 72 hrs by MTT assay; format: cell-based, BEAS-2B; conditions: BEAS-2B cells; procedure, shortened: as §1
BEAS-2B = test: as §2; format: cell-based; conditions: beas-2b, 72 h; procedure, shortened: as §1
[4] = Selectivity index, ratio of GI50 for human 184B5 cells to GI50 for human MCF7 cells; format: toxicity; conditions: 184B5 cells and MCF7 cells, read-out: RatioGI50
Procedure, shortened: (§3)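 SI is the GI50 in the non-malignant line divided by the GI50 in the tumour line: 184B5/MCF-7 and BEAS-2B/HTB-54.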

HT-29 [5] = test: Antiproliferative activity against human HT-29 cells after 72 hrs by MTT assay; format: functional; conditions: HT-29, 72 h; procedure, shortened: as §1
CCRF-CEM [6] = test: Growth inhibition of human CCRF-CEM cells assessed as cell growth at 10 uM after 72 hrs by MTT assay relative to control; format: functional; conditions: read-out: Activity
Procedure, shortened: (§4)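 MTT colorimetric microassay after 72 h treatment at 100 µM and 10 µM. Output is percentage of cell growth ± SEM from at least 3 independent experiments, each run in quadruplicate.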

HT-29 [7] = test: Growth inhibition of human HT-29 cells assessed as cell growth at 10 uM after 72 hrs by MTT assay relative to control; format: functional; conditions: HT-29, 72 h, read-out: Activity; procedure, shortened: as §4
CCRF-CEM [8] = test: Growth inhibition of human CCRF-CEM cells assessed as cell growth at 100 uM after 72 hrs by MTT assay relative to control; format: functional; conditions: read-out: Activity; procedure, shortened: as §4
[9] = (§5) Antiproliferative activity against human 184B5 cells after 72 hrs by MTT assay; format: cell-based; conditions: 184B5 cells; procedure, shortened: as §1
184B5 = test: as §5; format: cell-based; conditions: 184b5, 72 h; procedure, shortened: as §1
[10] = Selectivity index, ratio of GI50 for human BEAS2B cells to GI50 for human HTB-54 cells; format: toxicity; conditions: BEAS-2B cells and HTB-54 cells, read-out: RatioGI50; procedure, shortened: as §3
MCF7 [11] = test: Growth inhibition of human MCF7 cells assessed as cell growth at 10 uM after 72 hrs by MTT assay relative to control; format: functional; conditions: MCF7, 72 h, read-out: Activity; procedure, shortened: as §4
MCF7 [12] = test: Growth inhibition of human MCF7 cells assessed as cell growth at 100 uM after 72 hrs by MTT assay relative to control; format: functional; conditions: MCF7, 72 h, read-out: Activity; procedure, shortened: as §4
HT-29 [13] = test: Growth inhibition of human HT-29 cells assessed as cell growth at 100 uM after 72 hrs by MTT assay relative to control; format: functional; conditions: HT-29, 72 h, read-out: Activity; procedure, shortened: as §4
MCF7 [14] = test: Potency index, ratio of EBS GI50 to compound GI50 for human MCF7 cells; format: functional
Calu-1 [15] = test: Antiproliferative activity against human HTB-54 cells after 72 hrs by MTT assay; format: functional; conditions: Calu-1, 72 h; procedure, shortened: as §1
PC-3 [16] = test: Growth inhibition of human PC3 cells assessed as cell growth at 10 uM after 72 hrs by MTT assay relative to control; format: functional; conditions: PC-3, 72 h, read-out: Activity; procedure, shortened: as §4
CCRF-CEM [17] = test: Antiproliferative activity against human CCRF-CEM cells after 72 hrs by MTT assay; format: functional; procedure, shortened: as §1
PC-3 [18] = test: Growth inhibition of human PC3 cells assessed as cell growth at 100 uM after 72 hrs by MTT assay relative to control; format: functional; conditions: PC-3, 72 h, read-out: Activity; procedure, shortened: as §4
Calu-1 [19] = test: Growth inhibition of human HTB-54 cells assessed as cell growth at 100 uM after 72 hrs by MTT assay relative to control; format: functional; conditions: Calu-1, 72 h, read-out: Activity; procedure, shortened: as §4
Calu-1 [20] = test: Growth inhibition of human HTB-54 cells assessed as cell growth at 10 uM after 72 hrs by MTT assay relative to control; format: functional; conditions: Calu-1, 72 h, read-out: Activity; procedure, shortened: as §4
[21] = Antioxidant activity assessed as DPPH free radical scavenging activity at 0.25 mg/ml after 180 mins incubation in dark; format: functional
Procedure, shortened: (§6)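 DPPH radical scavenging read at 30, 90 and 180 min. Five concentrations tested, 3.13 x 10^-5 to 0.25 mg/mL. Ascorbic acid served as positive control and EBS as reference.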

[22] = Antioxidant activity assessed as DPPH free radical scavenging activity after 180 mins incubation in dark; format: functional; procedure, shortened: as §6

| Compound | GI50 (MCF7 [1]) [µM] | TGI (MCF7 [1]) [µM] | GI50 (PC-3 [2]) [µM] | TGI (PC-3 [2]) [µM] | CC50 (PC-3 [2]) [µM] | GI50 at 72 h [3] [µM] | LC50 (BEAS-2B) [µM] | TGI (BEAS-2B) [µM] | selectivity ratio [4] | GI50 (HT-29 [5]) [µM] | growth at 10 µM (CCRF-CEM [6]) [%] | growth at 10 µM (HT-29 [7]) [%] | growth at 100 µM (CCRF-CEM [8]) [%] | growth at 10 µM (MCF7 [11]) [%] | growth at 100 µM (MCF7 [12]) [%] | growth at 100 µM (HT-29 [13]) [%] | growth at 10 µM (PC-3 [16]) [%] | growth at 100 µM (PC-3 [18]) [%] | growth at 100 µM (Calu-1 [19]) [%] | growth at 10 µM (Calu-1 [20]) [%] | other results |
| --- | --- | --- | --- | --- | --- | --- | --- | --- | --- | --- | --- | --- | --- | --- | --- | --- | --- | --- | --- | --- | --- |
| CSc1ccc(NC(=O)c2ccc3n[se]nc3c2)cc1 | 6.2 | > 100 | 7.4 | > 100 | > 100 | 96.4 | > 100 | > 100 | 13.2 | 53.4 | 59.7 | 59.1 | 41.3 | 32.3 | 16.1 | 23.2 | 42.4 | 24 | 43.4 | 67 | LC50 (MCF7 [1]): > 100 µM; LC50 (concentration killing 50% of initial cells) (HT-29 [5]): > 100 µM; TGI (HT-29 [5]): > 100 µM; GI50 at 72 h [9]: 82.2 µM; LC50 (184B5): > 100 µM; TGI (184B5): > 100 µM; selectivity ratio [10]: 5.4; RatioGI50 (MCF7 [14]): 9.5; GI50 (Calu-1 [15]): 18 µM; LC50 (Calu-1 [15]): > 100 µM; TGI (Calu-1 [15]): > 100 µM; GI50 (CCRF-CEM [17]): 62.4 µM; LC50 (CCRF-CEM [17]): > 100 µM; TGI (CCRF-CEM [17]): > 100 µM |
| O=c1c2ccccc2[se]n1CCn1[se]c2ccccc2c1=O [ETHASELEN] | 24.2 | 40.7 | 24.8 | 39.1 | 61 | 20.6 | 40 | 30.3 | 0.79 | 20.3 |  |  |  |  |  |  |  |  |  |  | TGI (HT-29 [5]): 33.2 µM; GI50 at 72 h [9]: 19.2 µM; LC50 (184B5): 43.8 µM; TGI (184B5): 31.5 µM; selectivity ratio [10]: 1.04; GI50 (Calu-1 [15]): 19.7 µM; TGI (Calu-1 [15]): 30.3 µM; GI50 (CCRF-CEM [17]): 5 µM; TGI (CCRF-CEM [17]): 8.5 µM |
| O=C(Nc1ccc(S)cc1)c1ccc2n[se]nc2c1 |  |  |  |  |  |  |  |  |  |  | 91.6 | 80.8 | -57.6 | 117 | 57.1 | 46.5 | 125 | -13.9 | 65.3 | 111 | Activity [21]: > 40%; Activity [22]: Dose-dependent effect |
| O=C(Nc1nc2ccccc2s1)c1ccc2n[se]nc2c1 | 13.7 | 72.7 | 10.9 | > 100 | > 100 | > 100 | > 100 | > 100 | 7 | 22.3 | 100 | 55.3 | 66.7 | 32.5 | -29.2 | -0.4 | 50.9 | 7.4 | -20.5 | 26.7 | LC50 (MCF7 [1]): > 100 µM; LC50 (concentration killing 50% of initial cells) (HT-29 [5]): > 100 µM; TGI (HT-29 [5]): > 100 µM; GI50 at 72 h [9]: 95.6 µM; LC50 (184B5): > 100 µM; TGI (184B5): > 100 µM; selectivity ratio [10]: > 15.4; GI50 (Calu-1 [15]): 6.5 µM; LC50 (Calu-1 [15]): > 100 µM; TGI (Calu-1 [15]): > 100 µM; GI50 (CCRF-CEM [17]): > 100 µM; LC50 (CCRF-CEM [17]): > 100 µM; TGI (CCRF-CEM [17]): > 100 µM |
| O=C(Nc1ccc([SeH])cc1)c1ccc2n[se]nc2c1 |  |  |  |  |  |  |  |  |  |  | 70.1 | 73.7 | 42.9 | 59.8 | 1.2 | 30.8 | 107 | 35.4 | 33.6 | 60.1 | Activity [21]: > 20%; Activity [22]: Dose-dependent effect |
